ABCB6 inh MLPCN – ABCB6 transporter inhibitors, primary screen, K562-ABCB6 cells, flow cytometry, MLPCN library; fluorescence ratio to DMSO, % at 10 µM; ATP-binding cassette sub-family B member 6 (Homo sapiens), Q9NP58; hit rate 0.19% among 360,000; K562-ABCB6 porphyrin accumulation, 1 h; stronger effect = lower value;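 active = fluorescence ratio to DMSO below 75%, the collection mean minus 3 SD; inconclusive = too few cells collected in the well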;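 also: signal is porphyrin accumulated inside mitochondria; lower ratio means ABCB6 inhibition with less porphyrin fluorescence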
Target sequence (Q9NP58 whole entry, looked up): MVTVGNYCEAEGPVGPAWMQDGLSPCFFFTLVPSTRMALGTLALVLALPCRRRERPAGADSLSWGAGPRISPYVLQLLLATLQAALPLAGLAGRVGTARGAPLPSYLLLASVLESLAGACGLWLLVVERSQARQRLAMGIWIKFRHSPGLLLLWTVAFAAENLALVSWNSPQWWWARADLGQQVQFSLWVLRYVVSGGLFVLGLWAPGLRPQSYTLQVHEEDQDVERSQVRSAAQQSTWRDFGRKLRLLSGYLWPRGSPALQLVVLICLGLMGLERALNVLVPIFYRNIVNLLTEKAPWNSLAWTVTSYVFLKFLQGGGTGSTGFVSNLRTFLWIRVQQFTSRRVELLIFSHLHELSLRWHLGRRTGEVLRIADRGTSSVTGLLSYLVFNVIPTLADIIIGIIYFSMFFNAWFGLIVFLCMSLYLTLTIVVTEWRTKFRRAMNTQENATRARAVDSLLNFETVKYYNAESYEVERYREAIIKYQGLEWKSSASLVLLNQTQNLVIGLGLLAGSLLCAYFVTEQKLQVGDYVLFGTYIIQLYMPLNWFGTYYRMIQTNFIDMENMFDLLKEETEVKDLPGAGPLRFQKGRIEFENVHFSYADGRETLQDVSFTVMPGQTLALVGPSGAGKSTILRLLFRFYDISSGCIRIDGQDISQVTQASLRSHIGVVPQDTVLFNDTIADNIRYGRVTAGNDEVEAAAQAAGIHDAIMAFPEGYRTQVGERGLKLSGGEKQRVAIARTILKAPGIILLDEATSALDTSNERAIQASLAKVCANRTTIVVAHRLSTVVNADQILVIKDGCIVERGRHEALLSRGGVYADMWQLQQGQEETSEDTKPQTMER
Xi reactivation – activators of inactive X chromosome reactivation, primary screen, imaging, XiGFP fibroblasts, GFP high-content imaging, set 2; XiGFP mouse fibroblasts, % GFP-positive cells imaging, 3 d; cells co-treated with 5-aza-dC sensitizer; scaled so ellipticine positive control = 100%; activation, % at 7.58 µM; hit rate 0.055% among 360,000;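 active = mean normalized replicate activation at least 10% and every replicate at or above 10%; inconclusive = only one of the two criteria met; inactive = mean below 10% and not all replicates reach 10%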
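Assay system: SV40-immortalized XiGFP fibroblast cells, line 68-5-11; buffer or medium: DMEM plus 5-aza-dC sensitizer; compound: one concentration, pinned; timing: compounds 3 days, fix/stain 15 min at room temperature; benchmarks: positive control ellipticine, 6 µM final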
Myeloid diff MLP – induction of myeloid progenitor differentiation, primary screen, cell-based, flow cytometry, MLPCN library | ER-HoxA9 myeloid progenitors, lysozyme-GFP differentiation | calls only at 10 µM | hit rate 1% among 360,000 | AID 624256, 2012;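 active = normalized GFP-positive differentiation at or above the plate's own cutoff, the solvent-only control mean plus 3 SD; inconclusive = no clear call, values can overlap the other calls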;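 also: cells exposed to compound for four days before flow analysis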
Numbers stand for hits. The sample as a whole holds a higher share of hits than the screen did.

What do the screens show for `CCOc1ccccc1N1CCN(C(=O)c2cc(-c3cccnc3)nc3c(Cl)cccc23)CC1`?
ABCB6 inh MLPCN: inactive; Myeloid diff MLP: active

How did O=C(C[C@@H]1C[C@H]2c3cc(NC(=O)C4CCC4)ccc3O[C@H]2[C@@H](CO)O1)NC1CCCCC1 do in these assays?
Xi reactivation: inactive

How did O=C1NC(c2ccc(Cl)c([N+](=O)[O-])c2)Nc2ccccc21 (stereo not given) do in these assays?
ABCB6 inh MLPCN: inactive; Xi reactivation: inactive; Myeloid diff MLP: inactive

Results for COc1ccccc1CC(=O)N1CCN(c2ccccc2)CC1 ?
ABCB6 inh MLPCN: inactive; Xi reactivation: inactive; Myeloid diff MLP: inactive

Results for C=C1C(=O)[C@]23C[C@H]1CCC2[C@@]1(C)C(C[C@@H]3O)[C@](C)(C(=O)O)C[C@H](O)[C@@H]1O (stereo not given in full) ?
ABCB6 inh MLPCN: inactive; Xi reactivation: inactive; Myeloid diff MLP: inactive

Results for Cc1cc(-c2cccs2)c2c(N)c(C(=O)c3ccc4c(c3)OCO4)sc2n1 ?
ABCB6 inh MLPCN: inactive; Xi reactivation: inactive; Myeloid diff MLP: active

Results for COc1ccc(OC)c(C2=Nn3c(nnc3C3CCCCC3)SC2)c1 ?
ABCB6 inh MLPCN: inactive; Myeloid diff MLP: inactive

How did Cc1ccc(OCc2nnc(-c3ccc(Cl)cc3)o2)cc1 do in these assays?
ABCB6 inh MLPCN: inactive; Xi reactivation: inactive; Myeloid diff MLP: inactive

Results for CO[C@@H]1CN(C)C(=O)c2ccc(NS(=O)(=O)c3ccc(F)cc3)cc2OC[C@@H](C)NC[C@@H]1C ?
Xi reactivation: inactive

How did Nc1ccc2sc(N)nc2c1 do in these assays?
ABCB6 inh MLPCN: inactive; Xi reactivation: inactive; Myeloid diff MLP: active

What do the screens show for `Cc1ccc(S(=O)(=O)N[C@@H]2C=C[C@@H](CC(=O)NCCN3CCCCC3)O[C@@H]2CO)cc1`?
Xi reactivation: inactive

How did COc1ccc2c3c(n(C)c2c1)[C@@H](CO)N(C(=O)c1ccccc1)CC31CN(Cc2ccccc2OC)C1 do in these assays?
Xi reactivation: inactive

How did Cn1cc(/C=C/c2cc[n+](C)cc2)c2cc(Cl)ccc21 do in these assays?
ABCB6 inh MLPCN: inactive; Xi reactivation: 48.6; Myeloid diff MLP: inconclusive

What do the screens show for `COc1ccc(C(CCNC(C)c2ccccc2)C(C)C)cc1` (stereo not given)?
ABCB6 inh MLPCN: inactive; Xi reactivation: inactive; Myeloid diff MLP: inactive

What do the screens show for `C[C@H](CO)N1C[C@H](C)[C@H](CN(C)C(=O)Nc2ccc3c(c2)OCO3)Oc2ccc(NC(=O)c3ccncc3)cc2CC1=O`?
Xi reactivation: inactive

How did C/C=C/c1ccc2c(c1)O[C@@H](CN(C)C(=O)CC)[C@@H](C)CN([C@H](C)CO)S2(=O)=O do in these assays?
Xi reactivation: inactive

Results for FC(F)Sc1ccc(-n2cc(-c3ccc(Cl)cc3)[n+]3c2CCC3)cc1 ?
ABCB6 inh MLPCN: inactive; Xi reactivation: inactive; Myeloid diff MLP: inactive

What do the screens show for `CC1C(=O)NN=C1C(=O)N/N=C\C(Br)=C\c1ccccc1` (stereo not given)?
ABCB6 inh MLPCN: inactive; Xi reactivation: inactive; Myeloid diff MLP: active

How did CN(C)/N=C/c1ccc(OC(=O)c2cccc([N+](=O)[O-])c2)cc1 do in these assays?
ABCB6 inh MLPCN: inactive; Xi reactivation: inactive; Myeloid diff MLP: inactive

Results for C/C=C/c1ccc2c(c1)O[C@H](CN(C)Cc1ccc(C(=O)O)cc1)[C@H](C)CN([C@H](C)CO)S2(=O)=O ?
Xi reactivation: inactive

How did CN(C)Cc1cn(CC[C@@H]2CC[C@H](N)[C@@H](CO)O2)nn1 do in these assays?
Xi reactivation: inactive

What do the screens show for `COc1ccc(-n2nc(C(=O)NCC(=O)NC(C)C)c3ccccc3c2=O)cc1`?
ABCB6 inh MLPCN: inactive; Xi reactivation: inactive; Myeloid diff MLP: active

Results for Cc1cc(C)n(Cc2ccc(C(=O)NN)o2)n1 ?
ABCB6 inh MLPCN: inactive; Xi reactivation: inactive; Myeloid diff MLP: active

How did Cc1ccc(Cn2c(CN(C)Cc3ccccc3)nc3c2c(=O)n(C)c(=O)n3C)cc1 do in these assays?
ABCB6 inh MLPCN: inactive; Myeloid diff MLP: inactive

Results for COCCNC(=O)c1c(N)n(-c2ccccc2)c2nc3ccccc3nc12 ?
ABCB6 inh MLPCN: inactive; Myeloid diff MLP: inactive

How did COc1ccccc1CNC(=O)C[C@@H]1C[C@H]2c3cc(NC(=O)C4CCC4)ccc3O[C@H]2[C@H](CO)O1 do in these assays?
Xi reactivation: inactive

Results for COC(=O)[C@H]1[C@@H](C)N(Cc2ccccc2)C(=O)N[C@H]1c1cccc(C(F)(F)F)c1 ?
ABCB6 inh MLPCN: inactive; Xi reactivation: inactive; Myeloid diff MLP: active

Results for O=C(C[C@@H]1CC[C@@H]2[C@H](COC[C@H](O)CN2S(=O)(=O)c2ccccc2)O1)Nc1ccc(-c2ccccc2)cc1 ?
Xi reactivation: inactive

Results for Nc1ccc2cc3[nH]c4cc(N)ccc4c3nc2c1 ?
Xi reactivation: 63; Myeloid diff MLP: inconclusive

What do the screens show for `COc1ccc(C(=O)/C=C/c2ccc(OC)c(CN3CCOCC3)c2)cc1`?
ABCB6 inh MLPCN: inactive; Xi reactivation: inactive; Myeloid diff MLP: inconclusive

How did C[C@@H]1CCCCO[C@H](CN(C)C)[C@H](C)CN([C@H](C)CO)C(=O)c2cc(NS(=O)(=O)c3cccs3)ccc2O1 do in these assays?
Xi reactivation: inactive

How did CC1CCC(NC(=O)CCS(=O)(=O)c2ccc3c(c2)CCN3C(=O)C2CC2)CC1 (stereo not given) do in these assays?
ABCB6 inh MLPCN: inactive; Xi reactivation: inactive; Myeloid diff MLP: active

What do the screens show for `O=C(C1CCCN(S(=O)(=O)c2cccc3nonc23)C1)N1CCN(c2cccc(Cl)c2)CC1` (stereo not given)?
ABCB6 inh MLPCN: inactive; Myeloid diff MLP: active

Results for Cc1ccc(Cl)cc1N1CCN(Cc2nc3c(c(=O)[nH]c(=O)n3C)n2Cc2ccccc2F)CC1 ?
ABCB6 inh MLPCN: inactive; Xi reactivation: inactive; Myeloid diff MLP: inactive

Results for O=C(Nc1ccc(F)cc1)N1C[C@H]2[C@@H](c3ccccc31)[C@@H](CO)N2C(=O)Cc1ccccn1 ?
Xi reactivation: inactive

What do the screens show for `CCOC(=O)N1CCN(S(=O)(=O)c2ccc(C(=O)Nc3sc4c(c3C(=O)OC)CCN(C)C4)cc2)CC1`?
ABCB6 inh MLPCN: inactive; Xi reactivation: inactive; Myeloid diff MLP: inactive

Results for Cc1ccc(N2CCN(c3ccc(C)cc3)C(CC(=O)O)C2=O)cc1 (stereo not given) ?
ABCB6 inh MLPCN: inactive; Myeloid diff MLP: active

Screening results deposited in PubChem BioAssay by several laboratories.
